Results taken from ChEMBL document CHEMBL4118021, “Studies of TAK1-centered polypharmacology with novel covalent TAK1 inhibitors” (Bioorg Med Chem, 2017).
Active and inactive are the calls of the source. The calls are words filed in the database; no cut-off is given here.

Tests used:
[1] = target: Serine/threonine-protein kinase TBK1 (Homo sapiens) (UniProt Q9UHD2); experiment: Inhibition of TBK1 in human SKCO1 cells at 1 uM after 4 hrs using biotin labeled TGDLFAIKVFNNISFLRPVDVQMR probe by mass-spectrometric analysis relative to control; assay type: cell-based
[2] = target: Serine/threonine-protein kinase 36 (Homo sapiens) (UniProt Q9NRP7); experiment: Inhibition of human STK36 (1 to 271 residues) expressed in bacterial expression system assessed as enzyme activity at 10 uM by KINOMEScan assay relative to control; parameters: scale not given: the % may be the effect or the level left
Outline: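 In vitro ATP-site competition binding assay across a panel of 456 kinases, with compound tested at 1 and 10 μM.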

[3] = target: Phosphatidylinositol 5-phosphate 4-kinase type-2 gamma (Homo sapiens) (UniProt Q8TBX8); experiment: Inhibition of PIP4K2C in human SKCO1 cells at 1 uM after 4 hrs using biotin labeled TLVIKEVSSEDIADMHSNLSNYHQYIVK probe by mass-spectrometric analysis relative to control; assay type: cell-based
[4] = target: Proteasome activator complex subunit 2 (Homo sapiens) (UniProt Q9UL46); experiment: Binding affinity to PSME2 in human NCI-H23 cells at 1 uM by mass spectrometry based pull down assay; assay type: cell-based
[5] = target: Clustered mitochondria protein homolog (Homo sapiens) (UniProt O75153); experiment: Binding affinity to CLUH in human NCI-H23 cells at 1 uM by mass spectrometry based pull down assay; assay type: cell-based
[6] = target: Polymeric immunoglobulin receptor (Homo sapiens) (UniProt P01833); experiment: Binding affinity to PIGR in human NCI-H358 cells at 1 uM by mass spectrometry based pull down assay; assay type: cell-based
[7] = target: Importin-5 (Homo sapiens) (UniProt O00410); experiment: Binding affinity to IPO5 in human NCI-H23 cells at 1 uM by mass spectrometry based pull down assay; assay type: cell-based
[8] = target: TGF-beta-activated kinase 1 and MAP3K7-binding protein 1 (Homo sapiens) (UniProt Q15750); experiment: Binding affinity to TAB1 in human NCI-H358 cells at 1 uM by mass spectrometry based pull down assay; assay type: cell-based
[9] = target: Mitogen-activated protein kinase 1 (Homo sapiens) (UniProt P28482); experiment: Binding affinity to MAPK1 in human NCI-H23 cells at 1 uM by mass spectrometry based pull down assay; assay type: cell-based
[10] = target: Bifunctional phosphoribosylaminoimidazole carboxylase/phosphoribosylaminoimidazole succinocarboxamide synthetase (Homo sapiens) (UniProt P22234); experiment: Binding affinity to PAICS in human NCI-H358 cells at 1 uM by mass spectrometry based pull down assay; assay type: cell-based
[11] = target: Glutathione S-transferase P (Homo sapiens) (UniProt P09211); experiment: Binding affinity to GSTP1 in human NCI-H23 cells at 1 uM by mass spectrometry based pull down assay; assay type: cell-based
[12] = target: Pyrroline-5-carboxylate reductase 1, mitochondrial (Homo sapiens) (UniProt P32322); experiment: Binding affinity to PYCR1 in human NCI-H358 cells at 1 uM by mass spectrometry based pull down assay; assay type: cell-based
[13] = target: RuvB-like 2 (Homo sapiens) (UniProt Q9Y230); experiment: Binding affinity to RUVBL2 in human NCI-H23 cells at 1 uM by mass spectrometry based pull down assay; assay type: cell-based
[14] = target: T1, Serine/threonine-protein kinase D2 (Homo sapiens) (UniProt Q9BZL6); experiment: Binding affinity to PRKD2 in human NCI-H23 cells at 1 uM by mass spectrometry based pull down assay; assay type: cell-based
T1 sequence (whole entry): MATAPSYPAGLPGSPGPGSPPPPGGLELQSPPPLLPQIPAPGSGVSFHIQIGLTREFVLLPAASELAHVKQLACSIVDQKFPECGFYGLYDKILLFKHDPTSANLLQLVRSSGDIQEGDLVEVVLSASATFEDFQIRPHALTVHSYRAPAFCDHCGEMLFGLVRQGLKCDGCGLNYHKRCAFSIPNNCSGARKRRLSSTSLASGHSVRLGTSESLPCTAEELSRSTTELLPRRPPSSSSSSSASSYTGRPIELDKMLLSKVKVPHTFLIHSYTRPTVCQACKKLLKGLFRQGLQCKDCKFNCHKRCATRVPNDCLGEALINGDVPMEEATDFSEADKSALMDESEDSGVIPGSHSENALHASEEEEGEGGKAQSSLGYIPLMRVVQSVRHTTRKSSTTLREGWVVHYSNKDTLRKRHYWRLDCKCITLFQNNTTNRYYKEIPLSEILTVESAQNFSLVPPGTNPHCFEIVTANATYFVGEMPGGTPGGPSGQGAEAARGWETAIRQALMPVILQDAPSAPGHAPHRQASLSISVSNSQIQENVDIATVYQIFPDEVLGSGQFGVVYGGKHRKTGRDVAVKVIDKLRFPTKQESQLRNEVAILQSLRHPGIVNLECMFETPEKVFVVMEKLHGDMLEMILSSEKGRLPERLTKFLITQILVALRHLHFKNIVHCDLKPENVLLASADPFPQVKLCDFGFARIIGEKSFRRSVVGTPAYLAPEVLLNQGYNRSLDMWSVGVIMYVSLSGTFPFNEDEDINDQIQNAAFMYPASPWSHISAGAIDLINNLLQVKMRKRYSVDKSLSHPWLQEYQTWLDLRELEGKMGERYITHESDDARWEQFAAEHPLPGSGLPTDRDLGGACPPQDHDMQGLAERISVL

[15] = target: ATP-dependent 6-phosphofructokinase, liver type (Homo sapiens) (UniProt P17858); experiment: Binding affinity to PFKL in human NCI-H23 cells at 1 uM by mass spectrometry based pull down assay; assay type: cell-based
[16] = target: WD repeat and HMG-box DNA-binding protein 1 (Homo sapiens) (UniProt O75717); experiment: Binding affinity to WDHD1 in human NCI-H358 cells at 1 uM by mass spectrometry based pull down assay; assay type: cell-based
[17] = target: Y-box-binding protein 3 (Homo sapiens) (UniProt P16989); experiment: Binding affinity to YBX3 in human NCI-H23 cells at 1 uM by mass spectrometry based pull down assay; assay type: cell-based
[18] = target: Thioredoxin reductase 1, cytoplasmic (Homo sapiens) (UniProt Q16881); experiment: Binding affinity to TXNRD1 in human NCI-H23 cells at 1 uM by mass spectrometry based pull down assay; assay type: cell-based
[19] = target: Tropomyosin alpha-4 chain (Homo sapiens) (UniProt P67936); experiment: Binding affinity to TPM4 in human NCI-H23 cells at 1 uM by mass spectrometry based pull down assay; assay type: cell-based
[20] = target: Proteasome subunit beta type-6 (Homo sapiens) (UniProt P28072); experiment: Binding affinity to PSMB6 in human NCI-H23 cells at 1 uM by mass spectrometry based pull down assay; assay type: cell-based

Glutathione S-transferase P (Homo sapiens), sequence (P09211 2-210 limits assumed): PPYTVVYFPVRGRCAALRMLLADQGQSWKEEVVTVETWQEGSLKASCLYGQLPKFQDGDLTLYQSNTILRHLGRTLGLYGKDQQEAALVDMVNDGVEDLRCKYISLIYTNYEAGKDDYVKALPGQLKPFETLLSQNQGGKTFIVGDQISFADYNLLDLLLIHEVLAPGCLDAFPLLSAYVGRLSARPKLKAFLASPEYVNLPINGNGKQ
RuvB-like 2 (Homo sapiens), sequence (Q9Y230 whole entry): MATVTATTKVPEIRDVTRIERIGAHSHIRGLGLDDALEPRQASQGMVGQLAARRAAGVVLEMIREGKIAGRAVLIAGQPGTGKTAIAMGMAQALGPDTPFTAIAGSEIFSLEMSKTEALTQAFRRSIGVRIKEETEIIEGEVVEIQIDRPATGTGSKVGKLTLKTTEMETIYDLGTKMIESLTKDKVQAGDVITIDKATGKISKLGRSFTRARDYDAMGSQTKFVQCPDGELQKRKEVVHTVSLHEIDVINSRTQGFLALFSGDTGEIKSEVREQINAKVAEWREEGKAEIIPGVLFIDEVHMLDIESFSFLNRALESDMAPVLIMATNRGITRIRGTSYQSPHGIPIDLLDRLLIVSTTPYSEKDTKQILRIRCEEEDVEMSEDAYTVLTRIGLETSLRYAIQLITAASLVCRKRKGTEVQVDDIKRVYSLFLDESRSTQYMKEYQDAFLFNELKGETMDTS
Clustered mitochondria protein homolog (Homo sapiens), sequence (O75153 whole entry): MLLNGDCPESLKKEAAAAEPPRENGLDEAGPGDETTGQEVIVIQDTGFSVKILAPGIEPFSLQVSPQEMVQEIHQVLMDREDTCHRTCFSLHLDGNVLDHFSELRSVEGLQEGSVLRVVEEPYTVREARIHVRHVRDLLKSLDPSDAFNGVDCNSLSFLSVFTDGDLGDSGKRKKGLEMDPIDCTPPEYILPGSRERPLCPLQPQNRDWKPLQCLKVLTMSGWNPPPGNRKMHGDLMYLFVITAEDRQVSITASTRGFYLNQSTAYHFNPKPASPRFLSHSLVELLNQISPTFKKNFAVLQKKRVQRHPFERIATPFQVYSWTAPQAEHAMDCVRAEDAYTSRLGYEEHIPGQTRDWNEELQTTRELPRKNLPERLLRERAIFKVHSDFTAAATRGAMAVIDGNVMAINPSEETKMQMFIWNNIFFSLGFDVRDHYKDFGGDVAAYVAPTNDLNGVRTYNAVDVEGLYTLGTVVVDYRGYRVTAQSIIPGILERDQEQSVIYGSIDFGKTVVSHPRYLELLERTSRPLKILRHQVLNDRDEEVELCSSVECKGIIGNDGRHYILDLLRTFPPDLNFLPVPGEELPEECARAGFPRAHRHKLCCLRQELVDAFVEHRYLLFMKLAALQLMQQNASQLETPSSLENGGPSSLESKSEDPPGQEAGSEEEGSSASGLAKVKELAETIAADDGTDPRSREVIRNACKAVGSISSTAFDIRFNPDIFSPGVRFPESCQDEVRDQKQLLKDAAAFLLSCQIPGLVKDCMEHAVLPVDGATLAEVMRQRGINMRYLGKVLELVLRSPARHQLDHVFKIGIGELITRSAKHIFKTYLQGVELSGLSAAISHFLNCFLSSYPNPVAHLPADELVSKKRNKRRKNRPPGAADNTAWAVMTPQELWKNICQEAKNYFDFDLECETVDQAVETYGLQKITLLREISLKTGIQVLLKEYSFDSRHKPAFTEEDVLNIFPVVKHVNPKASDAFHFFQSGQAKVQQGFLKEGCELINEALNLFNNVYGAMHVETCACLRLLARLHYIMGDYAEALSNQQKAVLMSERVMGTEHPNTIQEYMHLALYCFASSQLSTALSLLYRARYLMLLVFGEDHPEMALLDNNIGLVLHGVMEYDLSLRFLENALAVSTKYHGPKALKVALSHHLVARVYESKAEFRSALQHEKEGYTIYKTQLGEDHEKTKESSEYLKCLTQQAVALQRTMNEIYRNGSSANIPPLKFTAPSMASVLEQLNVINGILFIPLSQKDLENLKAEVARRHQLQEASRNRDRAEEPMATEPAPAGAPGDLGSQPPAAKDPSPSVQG
Mitogen-activated protein kinase 1 (Homo sapiens), sequence (P28482 whole entry): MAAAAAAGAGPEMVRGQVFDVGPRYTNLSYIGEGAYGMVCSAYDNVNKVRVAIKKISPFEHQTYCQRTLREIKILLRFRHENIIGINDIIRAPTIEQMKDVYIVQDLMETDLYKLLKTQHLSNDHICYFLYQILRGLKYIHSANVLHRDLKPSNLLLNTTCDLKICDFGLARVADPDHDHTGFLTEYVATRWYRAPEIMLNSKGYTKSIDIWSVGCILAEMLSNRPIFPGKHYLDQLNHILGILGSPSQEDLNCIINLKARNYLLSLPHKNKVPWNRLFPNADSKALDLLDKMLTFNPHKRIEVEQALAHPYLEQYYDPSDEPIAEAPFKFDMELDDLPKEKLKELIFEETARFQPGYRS
Y-box-binding protein 3 (Homo sapiens), sequence (P16989 whole entry): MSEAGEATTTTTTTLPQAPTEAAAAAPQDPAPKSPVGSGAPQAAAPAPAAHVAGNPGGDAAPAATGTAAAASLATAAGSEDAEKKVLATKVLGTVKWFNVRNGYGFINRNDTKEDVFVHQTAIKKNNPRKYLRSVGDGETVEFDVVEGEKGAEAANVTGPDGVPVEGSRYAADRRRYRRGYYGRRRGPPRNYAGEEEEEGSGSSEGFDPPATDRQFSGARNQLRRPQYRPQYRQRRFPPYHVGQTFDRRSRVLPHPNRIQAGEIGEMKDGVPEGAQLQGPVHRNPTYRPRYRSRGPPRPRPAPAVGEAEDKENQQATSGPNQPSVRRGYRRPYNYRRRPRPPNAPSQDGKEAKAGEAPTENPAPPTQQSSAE
Tropomyosin alpha-4 chain (Homo sapiens), sequence (P67936 whole entry): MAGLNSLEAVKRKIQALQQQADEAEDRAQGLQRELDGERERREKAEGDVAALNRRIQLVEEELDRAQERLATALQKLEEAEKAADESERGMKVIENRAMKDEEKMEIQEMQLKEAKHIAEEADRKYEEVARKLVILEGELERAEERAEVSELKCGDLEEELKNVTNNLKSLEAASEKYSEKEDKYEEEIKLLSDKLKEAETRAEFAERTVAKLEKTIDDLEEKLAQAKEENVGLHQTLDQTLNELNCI
Thioredoxin reductase 1, cytoplasmic (Homo sapiens), sequence (Q16881 whole entry): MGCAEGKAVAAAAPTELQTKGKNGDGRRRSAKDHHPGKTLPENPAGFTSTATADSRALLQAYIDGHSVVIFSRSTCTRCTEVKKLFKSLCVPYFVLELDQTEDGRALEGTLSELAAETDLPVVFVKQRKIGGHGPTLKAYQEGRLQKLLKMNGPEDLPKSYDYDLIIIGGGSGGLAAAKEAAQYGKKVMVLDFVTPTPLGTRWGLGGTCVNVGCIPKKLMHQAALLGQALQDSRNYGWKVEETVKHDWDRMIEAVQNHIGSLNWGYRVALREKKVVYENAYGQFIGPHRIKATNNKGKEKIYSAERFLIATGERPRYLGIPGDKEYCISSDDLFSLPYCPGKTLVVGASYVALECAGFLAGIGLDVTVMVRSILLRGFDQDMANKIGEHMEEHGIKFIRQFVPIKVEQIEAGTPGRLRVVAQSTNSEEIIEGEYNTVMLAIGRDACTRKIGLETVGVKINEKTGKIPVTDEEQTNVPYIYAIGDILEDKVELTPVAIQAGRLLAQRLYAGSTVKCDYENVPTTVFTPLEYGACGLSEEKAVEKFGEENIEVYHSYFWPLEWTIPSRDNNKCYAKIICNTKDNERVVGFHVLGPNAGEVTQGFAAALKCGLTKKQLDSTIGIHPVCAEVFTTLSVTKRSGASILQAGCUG
Serine/threonine-protein kinase 36 (Homo sapiens), sequence (Q9NRP7 whole entry, the tested form may be a part): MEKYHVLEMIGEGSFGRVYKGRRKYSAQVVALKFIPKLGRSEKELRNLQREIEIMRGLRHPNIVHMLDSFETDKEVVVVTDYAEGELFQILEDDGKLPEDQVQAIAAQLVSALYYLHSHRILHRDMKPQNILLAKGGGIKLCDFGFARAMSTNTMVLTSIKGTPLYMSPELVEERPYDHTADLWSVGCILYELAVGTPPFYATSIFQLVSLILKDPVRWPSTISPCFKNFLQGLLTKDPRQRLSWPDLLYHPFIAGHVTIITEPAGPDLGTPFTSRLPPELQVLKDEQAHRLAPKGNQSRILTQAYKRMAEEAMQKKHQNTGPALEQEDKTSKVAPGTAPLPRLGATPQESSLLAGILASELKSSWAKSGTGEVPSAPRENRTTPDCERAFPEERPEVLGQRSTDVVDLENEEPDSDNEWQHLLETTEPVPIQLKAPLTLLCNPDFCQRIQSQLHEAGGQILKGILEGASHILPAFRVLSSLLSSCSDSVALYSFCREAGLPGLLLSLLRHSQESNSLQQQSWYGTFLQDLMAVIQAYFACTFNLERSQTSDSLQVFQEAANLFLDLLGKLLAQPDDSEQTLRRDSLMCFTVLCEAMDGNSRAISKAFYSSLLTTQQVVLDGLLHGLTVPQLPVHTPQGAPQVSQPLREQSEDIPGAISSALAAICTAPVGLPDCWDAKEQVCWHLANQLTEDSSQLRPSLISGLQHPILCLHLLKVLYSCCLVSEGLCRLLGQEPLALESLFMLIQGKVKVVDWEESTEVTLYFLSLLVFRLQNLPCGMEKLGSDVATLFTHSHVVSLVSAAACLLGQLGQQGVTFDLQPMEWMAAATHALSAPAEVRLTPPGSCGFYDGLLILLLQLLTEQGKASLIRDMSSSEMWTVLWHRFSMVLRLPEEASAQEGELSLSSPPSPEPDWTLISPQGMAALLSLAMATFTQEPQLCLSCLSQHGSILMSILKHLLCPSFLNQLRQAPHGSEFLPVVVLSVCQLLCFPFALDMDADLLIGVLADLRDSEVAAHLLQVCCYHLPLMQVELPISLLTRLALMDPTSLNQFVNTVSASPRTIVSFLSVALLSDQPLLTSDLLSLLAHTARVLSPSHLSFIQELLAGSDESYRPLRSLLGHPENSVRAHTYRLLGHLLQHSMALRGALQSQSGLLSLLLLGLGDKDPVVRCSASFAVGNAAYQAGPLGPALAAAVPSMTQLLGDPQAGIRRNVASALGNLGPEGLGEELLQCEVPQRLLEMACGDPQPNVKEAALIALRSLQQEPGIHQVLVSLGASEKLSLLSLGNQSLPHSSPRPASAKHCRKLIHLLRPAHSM

C=CC(=O)Nc1ccccc1Nc1nc(Nc2ccc(N3CCN(C)CC3)cc2)ncc1Cl
inhibition [1]: 61%

COc1cc(O)c2c(c1)/C=C/C[C@H](O)[C@H](O)C(=O)/C=C\C[C@H](C)OC2=O
Activity [2]: 0.95% | inhibition [3]: 16.8%

C=CC(=O)Nc1ccccc1Nc1nc(Nc2ccc(N3CCN(CCOCCOCCOCCNC(=O)CCCC[C@@H]4SC[C@@H]5NC(=O)N[C@@H]54)CC3)cc2)ncc1Cl
Activity [4]: Active | Activity [5]: Active | Activity [6]: Active | Activity [7]: Active | Activity [8]: Active | Activity [9]: Active | Activity [10]: Active | Activity [11]: Active | Activity [12]: Active | Activity [13]: Active | Activity [14]: Active | Activity [15]: Active | Activity [16]: Active | Activity [17]: Active | Activity [18]: Active | Activity [19]: Active | Activity [20]: Active
